Reference: ChEMBL document CHEMBL4017489, “Design, Synthesis, and Evaluation of New Selective NM23-H2 Binders as c-MYC Transcription Inhibitors via Disruption of the NM23-H2/G-Quadruplex Interaction” (J Med Chem, 2017)
The source made the active and inactive calls. No cut-off for these calls is given here.

Tests used:
[1] = biological target: Nucleoside diphosphate kinase B (Homo sapiens, UniProt P22392, D54A); experiment: Binding affinity to NM23-H2 D54A mutant (unknown origin) by SPR analysis
Chain of Nucleoside diphosphate kinase B (Homo sapiens, UniProt P22392, D54A) (P22392 whole entry D54A): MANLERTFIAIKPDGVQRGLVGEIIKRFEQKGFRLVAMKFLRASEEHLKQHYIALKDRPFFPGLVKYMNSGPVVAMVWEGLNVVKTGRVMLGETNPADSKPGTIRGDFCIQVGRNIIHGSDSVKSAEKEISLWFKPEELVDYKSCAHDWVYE

[2] = biological target: T1, Nucleoside diphosphate kinase B (Homo sapiens, UniProt P22392, G113F); experiment: Binding affinity to NM23-H2 G113F mutant (unknown origin) by SPR analysis
T1 sequence (P22392 whole entry G113F): as the sequence (P22392 whole entry D54A) above, with A54D, G113F counted along it

[3] = biological target: T1, Nucleoside diphosphate kinase B; experiment: Binding affinity to N-terminal NT-647-NHS labeled NM23-H2 G113F mutant (unknown origin) after 30 mins by MST analysis
[4] = biological target: Nucleoside diphosphate kinase B (Homo sapiens, UniProt P22392, H118F); experiment: Binding affinity to NM23-H2 H118F mutant (unknown origin) by SPR analysis
Chain of Nucleoside diphosphate kinase B (Homo sapiens, UniProt P22392, H118F) (P22392 whole entry H118F): as the sequence (P22392 whole entry D54A) above, with A54D, H118F counted along it

[5] = Binding affinity to N-terminal NT-647-NHS labeled NM23-H2 D121A mutant (unknown origin) after 30 mins by MST analysis; set-up: species or system Homo sapiens
SiHa [6] = experiment: Antiproliferative activity against human SiHa cells after 48 hrs by MTT assay; assay type: functional, cell-based
[7] = biological target: Nucleoside diphosphate kinase B (Homo sapiens, UniProt P22392); experiment: Binding affinity to NM23-H2 in human SiHa cells assessed as disruption of protein interaction with c-myc G-quadruplex DNA by measuring decrease in c-MYC protein expresson at 1 to 2 uM after 48 hrs by Western blot analysis; assay type: cell-based
Chain of Nucleoside diphosphate kinase B (Homo sapiens, UniProt P22392) (P22392 whole entry): as the sequence (P22392 whole entry D54A) above, with A54D counted along it
In short: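 SiHa cells treated 48 h; lysates (30 μg) on 10% SDS-PAGE, nitrocellulose, anti-c-MYC overnight at 4 °C, HRP secondary, chemiluminescence; β-actin internal control; three repeats.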

SiHa [8] = experiment: Induction of apoptosis in human SiHa cells assessed as early apoptotic cells at 2 uM after 48 hrs by Annexin V-FITC/propidium iodide based flow cytometric analysis (reference value: 1.4 %); assay type: functional
SiHa [9] = experiment: Induction of apoptosis in human SiHa cells assessed as late apoptotic cells at 1 uM after 48 hrs by Annexin V-FITC/propidium iodide based flow cytometric analysis (reference value: 0.7 %); assay type: functional
SiHa [10] = experiment: Induction of apoptosis in human SiHa cells assessed as late apoptotic cells at 2 uM after 48 hrs by Annexin V-FITC/propidium iodide based flow cytometric analysis (reference value: 0.7 %); assay type: functional
SiHa [11] = experiment: Induction of apoptosis in human SiHa cells assessed as increase in cleaved PARP level after 48 hrs by Western blot analysis; assay type: functional, cell-based
In short: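 SiHa cells treated with 0, 0.5, 1.0 or 2.0 μM for 48 h and lysed for total protein. Caspase-3, cleaved caspase-3, PARP and cleaved PARP detected by Western blot (30 μg protein, 10% SDS-PAGE, HRP chemiluminescence). Bands quantified by densitometry; at least three experiments.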

SiHa [12] = experiment: Down regulation of cyclin D1 expression in human SiHa cells at 0.5 to 2 uM after 24 to 48 hrs by Western blot analysis; assay type: functional, cell-based
In short: (§1)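 SiHa cells (2.0 × 10^5) treated with compound at various concentrations for 24 or 48 h, then lysed at 4 °C. Protein measured by BCA; 30 μg run on 10% SDS-PAGE and transferred to nitrocellulose. Membranes blocked in 5% milk, probed with primary antibodies overnight at 4 °C, then HRP secondary for 2 h, and detected by chemiluminescence. Bands quantified by densitometry; at least three experiments.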

SiHa [13] = experiment: Down regulation of CDK4 expression in human SiHa cells at 0.5 to 2 uM after 24 to 48 hrs by Western blot analysis; assay type: functional, cell-based; in short: as §1
SiHa [14] = experiment: Cell cycle arrest in human SiHa cells assessed as accumulation at G0/G1 phase at 2 uM after 3 hrs by propidium iodide staining based flow cytometry (reference value: 48%); assay type: functional
In short: (§2)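 SiHa cells plated 24 h, treated at 2 μM for 3–48 h; fixed in ice-cold 70% ethanol overnight, RNase A 20 μg/mL 37 °C 30 min, PI-stained, flow cytometry at 488 nm; phase percentages quantified; at least three experiments.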

SiHa [15] = experiment: Cell cycle arrest in human SiHa cells assessed as accumulation at G2/M phase at 2 uM after 6 hrs by propidium iodide staining based flow cytometry (reference value: 39 %); assay type: functional
In short: (§3)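 SiHa cells (2.0 × 10^5 per well) plated 24 h, then exposed to 2 μM compound or left untreated for 3, 6, 9, 12, 24, 36 or 48 h. Cells washed in PBS, fixed overnight in ice-cold 70% ethanol, treated with 20 μg/mL RNase A for 30 min at 37 °C, stained with PI, and read by flow cytometry at 488 nm. Phase percentages compared with untreated control; at least three experiments.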

SiHa [16] = experiment: Cell cycle arrest in human SiHa cells assessed as accumulation at G2/M phase at 2 uM after 9 hrs by propidium iodide staining based flow cytometry (reference value: 39 %); assay type: functional; in short: as §3
SiHa [17] = experiment: Cell cycle arrest in human SiHa cells assessed as accumulation at G2/M phase at 2 uM after 24 hrs by propidium iodide staining based flow cytometry (reference value: 39 %); assay type: functional; in short: as §2
SiHa [18] = experiment: Cell cycle arrest in human SiHa cells assessed as accumulation at G2/M phase at 2 uM after 36 hrs by propidium iodide staining based flow cytometry (reference value: 39 %); assay type: functional; in short: as §3
[19] = Induction of apoptosis in mouse primary mesangial cells at 0.5 to 2 uM after 48 hrs by Annexin V-FITC/propidium iodide based flow cytometric analysis; conditions: primary mesangial cell
In short: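 Primary cultured mouse mesangial cells treated at the same concentrations as SiHa cells. Stained with annexin V-FITC and PI and analysed by flow cytometry.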

SiHa [20] = experiment: Anticlonogenic activity against human SiHa cells up to 0.5 uM after 14 days by crystal violet staining based assay; assay type: functional, cell-based
In short: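 Colony formation: SiHa cells and primary cultured mouse mesangial cells exposed to 0.5, 0.25, 0.125, 0.0625 and 0.03125 μM for 14 days, DMSO as negative control; three repeats.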

SiHa [21] = experiment: Antitumor activity against human SiHa cells xenografted in BALB/C nude mouse assessed as tumor growth inhibition at 5 mg/kg, ip administered daily after 3 weeks relative to control; assay type: functional; conditions: 504 h, read-out: TGI
Mus musculus [22] = experiment: Toxicity in BALB/C nude mouse xenografted with human SiHa cells at 2.5 to 5 mg/kg, ip administered daily after 3 weeks; assay type: organism-based; conditions: in vivo, 504 h
In short: (§4)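 SiHa cells implanted in the right armpit of BALB/c nu/nu mice. At approximately 50 mm3, mice randomized (n = 8/group) to vehicle, compound 2.5 or 5.0 mg/kg, or doxorubicin 1.0 mg/kg, given ip daily for 3 weeks. Body weight and signs of pain, distress or discomfort monitored; tumors excised and weighed. Data given as mean ± SEM, t test against vehicle.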

SiHa [23] = experiment: Antitumor activity against human SiHa cells xenografted in BALB/C nude mouse assessed as tumor weight at 5 mg/kg, ip administered daily after 3 weeks (reference value: 511.6 mg); assay type: functional
Mus musculus [24] = experiment: Toxicity in BALB/C nude mouse xenografted with human SiHa cells assessed as pain at 2.5 to 5 mg/kg, ip administered daily after 3 weeks; assay type: organism-based; conditions: in vivo, 504 h; in short: as §4
Mus musculus [25] = experiment: Toxicity in BALB/C nude mouse xenografted with human SiHa cells assessed as distress at 2.5 to 5 mg/kg, ip administered daily after 3 weeks; assay type: organism-based; conditions: in vivo, 504 h; in short: as §4
SiHa [26] = experiment: Induction of apoptosis in human SiHa cells assessed as necrotic cells at 2 uM after 48 hrs by Annexin V-FITC/propidium iodide based flow cytometric analysis (reference value: 0.3%); assay type: functional

## CN(C)CCCNc1cc2nc3n(c(=O)c2cc1F)CC/C3=C\c1ccc(OCc2ccccc2)cc1O
[1]
  Kd: 18.4 µM
[2]
  Kd: 15.5 µM
[3]
  Kd: 13.5 µM
[4]
  Kd: 47 µM
[5]
  Kd: 94.1 µM
SiHa [6]
  IC50: 1.78 µM
[7]
  Activity: Active
SiHa [8]
  Activity: 4.8%
SiHa [9]
  Activity: 10.6%
SiHa [10]
  Activity: 90.3%
SiHa [11]
  Activity: Dose-dependent effect
SiHa [12]
  Activity: Active
SiHa [13]
  Activity: Active
SiHa [14]
  Activity: 51%
SiHa [15]
  Activity: 26%
SiHa [16]
  Activity: 21%
SiHa [17]
  Activity: 8%
SiHa [18]
  Activity: 0%
[19]
  Activity: Non-Toxic
SiHa [20]
  Activity: Active
SiHa [21]
  inhibition in vivo at 5 mg/kg: 64.8%
Mus musculus [22]
  Activity: Non-Toxic
SiHa [23]
  Activity: 180.1 mg
Mus musculus [24]
  Activity: Non-Toxic
Mus musculus [25]
  Activity: Non-Toxic
SiHa [26]
  Activity: 2.2%
